# From ChEMBL document CHEMBL3271970, “Radiopharmaceuticals. 16. Halogenated dopamine analogs. Synthesis and radiolabeling of 6-iododopamine and tissue distribution studies in animals” (J Med Chem, 1976)
# Experiments:
# [1] = tested on: Mus musculus; assay: Biodistribution in adrenal gland of mouse assessed per organ at 8 to 11 x 10^-8 mol, iv measured after 240 mins; assay type: ADME, organism-based; conditions: in vivo, 4 h
# In short: (§1)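 [131I]- or [123I]-6-iododopamine in water or saline, used within 30 min of preparation. Injected iv at 8-11 × 10^-8 mol/mouse. Mice killed by ether overdose at 5-240 min; 3-10 mice per time point. Tissue radioactivity expressed as % dose/organ ± SD.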
# [2] = Biodistribution in thyroid gland of mongrel dog assessed per organ at 1.29 x 10^-6 mol, iv measured after 24 hrs; assay type: ADME, organism-based, Canis lupus familiaris; conditions: in vivo
# In short: (§2)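 Radioiodine-labelled tracer given at 1.29 × 10^-6 mol/dog. One dog per time point, killed at 2 or 24 h. Thyroids and other small organs were taken intact and counted. Large organs were sampled three times and averaged. Result given as % dose/organ.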
# [3] = tested on: Mus musculus; assay: Biodistribution in adrenal gland of mouse assessed per organ at 8 to 11 x 10^-8 mol, iv measured after 5 mins; assay type: ADME, organism-based; conditions: in vivo; in short: as §1
# [4] = tested on: Mus musculus; assay: Biodistribution in thyroid gland of mouse assessed per organ at 8 to 11 x 10^-8 mol, iv measured after 30 mins; assay type: ADME, organism-based; conditions: in vivo, 0.5 h
# In short: (§3)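 Tracer labelled with either 123I or 131I, in water or saline, used within 30 min of preparation. Mice dosed iv at 8-11 × 10^-8 mol/mouse and killed by ether overdose. Organs counted as % dose/organ ± SD, n = 3-10 mice per time point.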
# [5] = tested on: Liver; assay: Biodistribution in liver of rat assessed per organ at 3.6 x 10^-8 mol, iv measured after 60 mins; assay type: ADME, organism-based; conditions: in vivo, 1 h
# In short: (§4)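 [131I]-labelled tracer in water or saline, injected within 30 min of preparation. Rats given 3.6 × 10^-8 mol/rat iv, killed by ether overdose at each time point. Organs excised and radioactivity counted as % dose/organ, mean ± SD of four rats.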
# [6] = tested on: Liver; assay: Biodistribution in liver of rat assessed per organ at 3.6 x 10^-8 mol, iv measured after 30 mins; assay type: ADME, organism-based; conditions: in vivo, 0.5 h; in short: as §4
# [7] = tested on: Adrenal medulla; assay: Biodistribution in adrenal medulla of rat assessed per organ at 3.6 x 10^-8 mol, iv measured after 30 mins; assay type: ADME, organism-based; conditions: in vivo, 0.5 h
# In short: (§5)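 [131I]-6-iododopamine in water or saline, used within 30 min of preparation. Injected iv at 3.6 × 10^-8 mol/rat. Rats killed by ether overdose at 5, 30 or 60 min, or at 2, 4 or 24 h. Tissue radioactivity expressed as % dose/organ, mean ± SD of four rats.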
# [8] = tested on: Rattus norvegicus; assay: Biodistribution in adrenal cortex of rat assessed per organ at 3.6 x 10^-8 mol, iv measured after 60 mins; assay type: ADME, organism-based; conditions: in vivo, 1 h; in short: as §5
# [9] = Biodistribution in thyroid gland of mongrel dog assessed per organ at 1.29 x 10^-6 mol, iv measured after 2 hrs; assay type: ADME, organism-based, Canis lupus familiaris; conditions: in vivo; in short: as §2
# [10] = tested on: Liver; assay: Biodistribution in liver of mouse assessed per organ at 8 to 11 x 10^-8 mol, iv measured after 5 mins; assay type: ADME, organism-based; conditions: in vivo; in short: as §1
# [11] = tested on: Kidney; assay: Biodistribution in kidney of rat assessed per organ at 3.6 x 10^-8 mol, iv measured after 4 hrs; assay type: ADME, organism-based; conditions: in vivo; in short: as §5
# [12] = tested on: Kidney; assay: Biodistribution in kidney of mouse assessed per organ at 8 to 11 x 10^-8 mol, iv measured after 5 mins; assay type: ADME, organism-based; conditions: in vivo; in short: as §1
# [13] = tested on: Blood; assay: Biodistribution in blood of rat at 3.6 x 10^-8 mol, iv measured after 60 mins; assay type: ADME, organism-based; conditions: in vivo, 1 h
# In short: (§6)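 [131I]-6-iododopamine in water or saline, used within 30 min of preparation. Injected iv at 3.6 × 10^-8 mol/rat. Rats killed by ether overdose at 5 min to 24 h. Blood radioactivity expressed as % dose/g, mean ± SD of four rats.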
# [14] = tested on: Liver; assay: Biodistribution in liver of rat assessed per organ at 3.6 x 10^-8 mol, iv measured after 2 hrs; assay type: ADME, organism-based; conditions: in vivo; in short: as §4
# [15] = tested on: Kidney; assay: Biodistribution in kidney of rat assessed per organ at 3.6 x 10^-8 mol, iv measured after 24 hrs; assay type: ADME, organism-based; conditions: in vivo; in short: as §5
# [16] = tested on: Mus musculus; assay: Biodistribution in adrenal gland of mouse assessed per organ at 8 to 11 x 10^-8 mol, iv measured after 30 mins; assay type: ADME, organism-based; conditions: in vivo, 0.5 h; in short: as §1
# [17] = tested on: Rattus norvegicus; assay: Biodistribution in thyroid gland of rat assessed per organ at 3.6 x 10^-8 mol, iv measured after 24 hrs; assay type: ADME, organism-based; conditions: in vivo; in short: as §4
# [18] = tested on: Blood; assay: Biodistribution in blood of rat at 3.6 x 10^-8 mol, iv measured after 5 mins; assay type: ADME, organism-based; conditions: in vivo; in short: as §6
# [19] = tested on: Liver; assay: Biodistribution in liver of mouse assessed per organ at 8 to 11 x 10^-8 mol, iv measured after 30 mins; assay type: ADME, organism-based; conditions: in vivo, 0.5 h; in short: as §1
# [20] = tested on: Adrenal medulla; assay: Biodistribution in adrenal medulla of rat assessed per organ at 3.6 x 10^-8 mol, iv measured after 4 hrs; assay type: ADME, organism-based; conditions: in vivo; in short: as §5
# [21] = tested on: Liver; assay: Biodistribution in liver of mouse assessed per organ at 8 to 11 x 10^-8 mol, iv measured after 120 mins; assay type: ADME, organism-based; conditions: in vivo, 2 h; in short: as §1
# [22] = Biodistribution in adrenal cortex of mongrel dog assessed per organ at 1.29 x 10^-6 mol, iv measured after 24 hrs; assay type: ADME, organism-based, Canis lupus familiaris; conditions: in vivo
# In short: (§7)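 Radioiodinated ([123I] or [131I]) 6-iododopamine in water or saline, used within 30 min of preparation. Given iv at 1.29 × 10^-6 mol/dog; one dog per time point, killed at 2 or 24 h. Large organs counted as three samples and averaged; adrenals and thyroid taken intact and counted. Expressed as % dose/organ.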
# [23] = tested on: Mus musculus; assay: Biodistribution in thyroid gland of mouse assessed per organ at 8 to 11 x 10^-8 mol, iv measured after 240 mins; assay type: ADME, organism-based; conditions: in vivo, 4 h; in short: as §3
# [24] = tested on: Liver; assay: Biodistribution in liver of mongrel dog assessed per organ at 1.29 x 10^-6 mol, iv measured after 2 hrs; assay type: ADME, organism-based, Canis lupus familiaris; conditions: in vivo; in short: as §7
# [25] = tested on: Rattus norvegicus; assay: Biodistribution in thyroid gland of rat assessed per organ at 3.6 x 10^-8 mol, iv measured after 60 mins; assay type: ADME, organism-based; conditions: in vivo, 1 h; in short: as §4
# [26] = tested on: Rattus norvegicus; assay: Biodistribution in adrenal cortex of rat assessed per organ at 3.6 x 10^-8 mol, iv measured after 2 hrs; assay type: ADME, organism-based; conditions: in vivo; in short: as §5
# [27] = tested on: Kidney; assay: Biodistribution in kidney of rat assessed per organ at 3.6 x 10^-8 mol, iv measured after 5 mins; assay type: ADME, organism-based; conditions: in vivo; in short: as §5
# [28] = tested on: Mus musculus; assay: Biodistribution in thyroid gland of mouse assessed per organ at 8 to 11 x 10^-8 mol, iv measured after 60 mins; assay type: ADME, organism-based; conditions: in vivo, 1 h; in short: as §3
# [29] = tested on: Adrenal medulla; assay: Biodistribution in adrenal medulla of rat assessed per organ at 3.6 x 10^-8 mol, iv measured after 24 hrs; assay type: ADME, organism-based; conditions: in vivo; in short: as §5
# [30] = tested on: Mus musculus; assay: Biodistribution in thyroid gland of mouse assessed per organ at 8 to 11 x 10^-8 mol, iv measured after 5 mins; assay type: ADME, organism-based; conditions: in vivo; in short: as §3
# [31] = Biodistribution in adrenal medulla of mongrel dog assessed per organ at 1.29 x 10^-6 mol, iv measured after 24 hrs; assay type: ADME, organism-based, Canis lupus familiaris; conditions: in vivo; in short: as §7
# [32] = tested on: Liver; assay: Biodistribution in liver of mouse assessed per organ at 8 to 11 x 10^-8 mol, iv measured after 15 mins; assay type: ADME, organism-based; conditions: in vivo, 0.25 h; in short: as §1
# [33] = tested on: Kidney; assay: Biodistribution in kidney of rat assessed per organ at 3.6 x 10^-8 mol, iv measured after 60 mins; assay type: ADME, organism-based; conditions: in vivo, 1 h; in short: as §5
# [34] = tested on: Adrenal medulla; assay: Biodistribution in adrenal medulla of rat assessed per organ at 3.6 x 10^-8 mol, iv measured after 5 mins; assay type: ADME, organism-based; conditions: in vivo; in short: as §5
# [35] = tested on: Rattus norvegicus; assay: Biodistribution in thyroid gland of rat assessed per organ at 3.6 x 10^-8 mol, iv measured after 30 mins; assay type: ADME, organism-based; conditions: in vivo, 0.5 h; in short: as §4
smiles,measurement,setting,value
Br.NCCc1cc(O)c(O)cc1[131I],Drug uptake,[1],0.012 %ID
same,Drug uptake,[2],0.48 %ID
same,Drug uptake,[3],0.03 %ID
same,Drug uptake,[4],0.084 %ID
same,Drug uptake,[5],0.67 %ID
same,Drug uptake,[6],2.36 %ID
same,Drug uptake,[7],0.0138 %ID
same,Drug uptake,[8],0.007 %ID
same,Drug uptake,[9],0.026 %ID
same,Drug uptake,[10],7.1 %ID
same,Drug uptake,[11],0.194 %ID
same,Drug uptake,[12],8.03 %ID
same,Drug uptake,[13],0.131 %ID
same,Drug uptake,[14],0.33 %ID
same,Drug uptake,[15],0.024 %ID
same,Drug uptake,[16],0.014 %ID
same,Drug uptake,[17],0.65 %ID
same,Drug uptake,[18],0.66 %ID
same,Drug uptake,[19],2.4 %ID
same,Drug uptake,[20],0.0047 %ID
same,Drug uptake,[21],0.84 %ID
same,Drug uptake,[22],0.0104 %ID
same,Drug uptake,[23],0.158 %ID
same,Drug uptake,[24],2.24 %ID
same,Drug uptake,[25],0.08 %ID
same,Drug uptake,[26],0.0028 %ID
same,Drug uptake,[27],3.55 %ID
same,Drug uptake,[28],0.066 %ID
same,Drug uptake,[29],0.0021 %ID
same,Drug uptake,[30],0.094 %ID
same,Drug uptake,[31],0.0021 %ID
same,Drug uptake,[32],3.64 %ID
same,Drug uptake,[33],0.72 %ID
same,Drug uptake,[34],0.0247 %ID
same,Drug uptake,[35],0.062 %ID
